Screens: PubChem, several laboratories
ABHD5 PLIN5 PPI: inhibitors of human ABHD5-perilipin-5 interaction; Split G. princeps luciferase complementation, luminescence, 4 h; inhibition, % at 4 µM; actives 0.78% (n = 360,000);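 active = inhibition above the mean inhibition across every tested compound plus 3 SD, cut at about 22% in these data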;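 also: 0% = DMSO only wells and the 100% control is not disclosed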
Rpn11 inh: blocks the human proteasome subunit Rpn11; O00487; human 26S proteasome, Ub4-pepOG fluorescence polarization; 20S core pre-blocked with epoxomicin; inhibition, % at 20 µM; actives 0.59% (n = 360,000); AID 588493;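 active = inhibition at 20 µM, scaled to each plate's controls, above about 33%, limit read from the data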
Target sequence (O00487 whole entry, looked up): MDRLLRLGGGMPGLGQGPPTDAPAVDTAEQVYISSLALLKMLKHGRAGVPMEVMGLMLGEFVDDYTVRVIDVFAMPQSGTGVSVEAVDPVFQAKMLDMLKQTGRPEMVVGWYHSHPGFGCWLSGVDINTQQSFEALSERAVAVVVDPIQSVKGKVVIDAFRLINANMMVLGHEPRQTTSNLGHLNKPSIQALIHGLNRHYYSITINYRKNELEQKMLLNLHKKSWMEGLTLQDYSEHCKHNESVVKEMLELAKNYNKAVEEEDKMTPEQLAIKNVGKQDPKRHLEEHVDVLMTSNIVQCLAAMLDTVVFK
Rin1-Abl PPI inh: blocks binding of human Rin1 to Abl | TR-FRET Rin1/Abl binding, biochemical | actives 0.4% (n = 360,000) | inhibition, % at 7.35 µM; in the data active = inhibition above about 5%, passing the limit was not always enough
NadD inh: blocks S. aureus nicotinate mononucleotide adenylyltransferase; purified NadD enzyme, colorimetric absorbance read-out; inhibition, % at 20 µM; actives 0.78% (n = 360,000); in the data active = inhibition above about 26%
Xi reactivation: activators of X-chromosome reactivation in mouse fibroblasts | XiGFP mouse fibroblasts, % GFP-positive cells imaging, 3 d; cells co-treated with 5-aza-dC sensitizer; scaled so ellipticine positive control = 100% | AID 743238 | activation, % at 7.58 µM | actives 0.055% (n = 360,000);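 active = mean normalized replicate activation at least 10% and every replicate at or above 10%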;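 also: 0% = median of on-plate neutral control wells and 100% = ellipticine 6 µM median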
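Material: SV40-immortalized XiGFP fibroblast cells, line 68-5-11 | Buffer or medium: DMEM containing 5-aza-dC | Dosing: One concentration, pinned | Times: 3 d treatment, 15 min room-temperature fixation | Controls: Ellipticine 6 µM positive control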
NadD conf: confirmation of Staphylococcus aureus NadD inhibitors; purified S. aureus NadD, colorimetric enzyme assay; actives 13% (n = 2,000); inhibition, % at 20 µM; shares compounds with NadD inh; in the data active = inhibition mostly above about 42%, no sharp cut-off; inactive = mostly below about 42%
* hit, by the source's call; . = not tested or not shown. Only some compounds are listed: those with a hit (about 1.9% of all), similar ones and a draw of the others.

SMILES | ABHD5 PLIN5 PPI | Rpn11 inh | Rin1-Abl PPI inh | NadD inh | Xi reactivation | NadD conf
CCCC(=O)Nc1nc(C)c(-c2csc(Nc3ccc(Cl)cc3)n2)s1 | -20 | 21 | 2 | 26 | 0 | .
O=[N+]([O-])c1ccc(Nc2cccc3c2[nH]c2c(-c4ccccc4)nccc23)c([N+](=O)[O-])c1 | -4 | -3 | 8 | 44* | 0 | 16
O=C1Nc2ccccc2N(C(=O)c2ccc(-c3ccccc3)cc2)C1c1nc2ccccc2[nH]1 (stereo unspecified) | -4 | . | . | 31* | 0 | 20
CC(C)(C)OC(=O)NCc1ccc(NC(=O)c2nc[nH]c2C(=O)NCCCCCCNC(=O)c2[nH]cnc2C(=O)Nc2ccc(CNC(=O)OC(C)(C)C)cc2)cc1 | 7 | 7 | 2 | 39* | 0 | 14
C=CCN1CCc2nc(N)sc2CC1 | -10 | 7 | -1 | 30* | 0 | 21
OC[C@@H]1CN(Cc2ccccc2)C[C@H](n2cnc3c(NCc4ccco4)ncnc32)O1 | 1 | -3 | 1 | -2 | 0 | .
Cc1ccc(-c2cc(C(F)F)n3ncc(C(=O)Nc4ccc(S(=O)(=O)Nc5ccccc5C)cc4)c3n2)cc1 | -15 | -3 | -3 | 36* | . | 1
Cc1cccc(C)c1-n1nnnc1C(c1ccnc2ccccc12)N(Cc1ccccc1)Cc1ccccc1 (stereo unspecified) | 5 | . | . | 32* | 0 | 28
O=C1CC(c2ccccc2)Oc2ccccc21 (stereo unspecified) | 12 | 5 | 3 | -1 | 0 | .
COc1ccc(-c2nc3oc4cc(OC)ccc4c(=O)c3c(=O)n2Cc2ccco2)cc1 | 11 | -12 | -8 | 24 | . | .
N#Cc1c(-c2ccccc2)cc(C2CC2)nc1N | 4 | -6 | 6 | 3 | . | .
CCOC(=O)c1c(-c2ccccc2Cl)csc1NC(=O)CSc1nc(C)cc(=O)[nH]1 | 5 | 19 | 1 | 28* | 0 | 55*
COC(=O)CCCC1=CC2=CC(=O)C(C)(OC(=O)CCc3ccccc3)C(=O)C2=CO1 (stereo unspecified) | 6 | 22 | 3 | 41* | . | 72*
COc1ccc(C(=O)NC(=S)Nc2nc(-c3ccc(OC)c(Br)c3)cs2)cc1Br | -8 | 0 | 3 | 33* | 0 | 0
O=C(/C=C/c1ccco1)NC(=S)Nc1cc(-c2nc3ccccc3s2)ccc1Cl | 11 | 25 | -4 | 52* | 0 | 1
Nc1c(C(=O)N/N=C/c2ccccc2Cl)oc2nc(-c3ccccc3)cc(-c3ccco3)c12 | -3 | . | 3 | 31* | 0 | -4
COc1ccccc1Nc1ncc(-c2cccs2)s1 | -13 | 34 | -7 | 40* | . | 18
Cc1ccc(Cn2c(C(CO)Nc3nc(-c4ccc(F)cc4)cs3)nc3ccccc32)cc1 (stereo unspecified) | -14 | 6 | -1 | 22 | 0 | .
O=C(COC(=O)/C=C/c1ccc(Br)o1)Nc1ccc2[nH]c(=O)[nH]c2c1 | 2 | 40 | 4 | 29* | 0 | 2
Cc1cccc2sc(NNC(=O)c3cc(-c4cccs4)nc4ccccc34)nc12 | 5 | 16 | 2 | 49* | 5 | 48*
O=C(c1ccc2c3c(cccc13)CC2)C1CCCN(C(=O)c2cccnc2)C1 (stereo unspecified) | 9 | 4 | -4 | -2 | 0 | .
C[C@H]1CN(C)C(=O)c2cc(N)ccc2O[C@H]1CN(C)C(=O)OC(C)(C)C | . | . | . | . | 0 | .
COc1ccc(N=C2S/C(=C\c3cccs3)C(=O)N2CC(C)C)cc1 | -4 | -4 | -1 | 7 | . | .
O=C(C[C@@H]1C=C[C@@H](NC(=O)c2ccncc2)[C@@H](CO)O1)NCc1ccncn1 | . | . | . | . | 0 | .
COc1ccc(S(=O)(=O)N(C)C[C@@H]2OCCCC[C@H](C)Oc3ccc(NC(=O)Nc4ccc(C(F)(F)F)cc4)cc3C(=O)N([C@H](C)CO)C[C@H]2C)cc1 | 11 | 3 | 2 | 30* | 0 | -3
SMILES | ABHD5 PLIN5 PPI | Rpn11 inh | Rin1-Abl PPI inh | NadD inh | Xi reactivation | NadD conf
COc1ccc2nc(-n3c(O)c(C4=c5ccccc5=NC4=O)[nH]c3=S)sc2c1 | 8 | -15 | 1 | 52* | 0 | 11
COc1ccccc1S(=O)(=O)N[C@H]1CC[C@@H](CCNC(=O)C2CCC2)O[C@@H]1CO | . | . | . | . | 0 | .
Nc1nonc1-n1nnc(C(=O)N/N=C/c2ccccc2)c1CN1CCc2ccccc21 | 1 | 7 | 2 | 61* | 0 | 43
COc1ccc(-c2nc3c(c(SCC(=O)Nc4cccc(O)c4)n2)Cc2c(CO)cnc(C)c2O3)cc1 | 33* | 32 | 0 | 50* | 0 | 18
O=C1OC2(c3ccccc31)c1ccccc1-c1ccccc12 | -2 | 4 | 2 | -5 | 0 | .
COc1cc(C2C(C#N)=C(N)Oc3c2ccc2ccccc32)ccc1OCC(=O)Nc1cccc(C)c1 (stereo unspecified) | 3 | 14 | -1 | 30* | 0 | 41
Cc1ccc(S(=O)(=O)N(C)C[C@H]2Oc3ccc(NC(=O)Nc4c(C)noc4C)cc3CC(=O)N([C@H](C)CO)C[C@@H]2C)cc1 | . | . | . | . | 0 | .
NC(=O)[C@@H]1CC2(CC(c3cccc(NC(=O)CC(c4ccccc4)c4ccccc4)c3)=NO2)CN1C(=O)COc1ccc(Cl)cc1 (stereo partly specified) | -2 | 2 | 2 | 39* | 0 | 27
C[C@H]1CN([C@@H](C)CO)S(=O)(=O)c2ccc(C#CC3CC3)cc2O[C@H]1CN(C)Cc1ccc(F)cc1 | . | . | . | . | -1 | .
Cc1nc2ccc(-c3nc4ccc(N)cc4[nH]3)cc2[nH]1 | 0 | 31 | -3 | 45* | 0 | 20
CC1(C)CC(=O)C2=C(C1)c1c(ccc3ccccc13)NC2c1ccc(Br)o1 (stereo unspecified) | 7 | -3 | 2 | 37* | . | 37
CCCC[C@@H]1Cc2[nH][nH]c(=O)c2[C@H](c2ccc(C(C)C)cc2)O1 | 23* | . | . | 38* | 0 | 6
CC(C)C[C@@H](CN1CCCC1CN1C(=S)NC[C@@H]1Cc1ccccc1)N1C[C@H](Cc2ccc(O)cc2)N(CC2CCCCC2)C1=S (stereo partly specified) | -5 | . | . | 29 | 0 | .
CO[C@@H]1CN(C)C(=O)c2cc(NS(C)(=O)=O)ccc2OC[C@H](C)N(Cc2cccnc2)C[C@H]1C | . | . | . | . | 0 | .
CS(=O)(=O)c1ccc2nc(N)sc2c1 | 1 | 1 | 0 | -1 | . | .
CNC[C@H]1OCCCC[C@H](C)Oc2ccc(NS(=O)(=O)c3ccccc3)cc2C(=O)N([C@@H](C)CO)C[C@@H]1C | . | . | . | . | -1 | .
O=c1cc(O)c2sc(Nc3ccc(Cl)c(F)c3)nc2[nH]1 | -10 | 36 | 0 | 38* | 0 | 8
